According to ChEMBL document CHEMBL1153344, “Synthesis of casimiroin and optimization of its quinone reductase 2 and aromatase inhibitory activities” (J Med Chem, 2009):

Key:
[1] = target: T1, Ribosyldihydronicotinamide dehydrogenase [quinone] (Homo sapiens, UniProt P16083); assay: Inhibition of human quinone reductase 2 expressed in Escherichia coli BL21(DE3) incubated at 23 degC by MTT assay
T1 sequence (P16083 whole entry): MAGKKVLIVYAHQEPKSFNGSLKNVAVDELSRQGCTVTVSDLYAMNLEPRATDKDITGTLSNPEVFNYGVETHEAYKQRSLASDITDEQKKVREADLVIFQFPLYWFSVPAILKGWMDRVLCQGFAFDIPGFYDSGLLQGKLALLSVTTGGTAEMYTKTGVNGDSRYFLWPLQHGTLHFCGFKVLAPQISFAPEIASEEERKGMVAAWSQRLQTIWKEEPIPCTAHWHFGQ

Aromatase = target: T2, Aromatase (Homo sapiens, UniProt P11511)
T2 sequence (P11511 whole entry): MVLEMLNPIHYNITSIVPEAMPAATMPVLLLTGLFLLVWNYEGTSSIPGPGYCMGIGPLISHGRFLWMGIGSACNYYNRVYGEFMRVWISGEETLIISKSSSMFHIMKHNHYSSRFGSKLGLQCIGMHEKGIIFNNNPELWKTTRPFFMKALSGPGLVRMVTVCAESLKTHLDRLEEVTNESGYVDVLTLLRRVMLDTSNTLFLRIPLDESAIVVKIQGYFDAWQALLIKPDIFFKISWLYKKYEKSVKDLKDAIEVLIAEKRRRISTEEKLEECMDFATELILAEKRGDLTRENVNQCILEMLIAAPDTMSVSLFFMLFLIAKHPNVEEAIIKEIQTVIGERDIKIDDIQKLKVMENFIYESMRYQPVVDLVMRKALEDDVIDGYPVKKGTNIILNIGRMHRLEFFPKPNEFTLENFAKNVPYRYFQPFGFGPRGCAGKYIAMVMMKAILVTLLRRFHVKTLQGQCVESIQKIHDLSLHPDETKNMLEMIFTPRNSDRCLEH

[2] = Cytotoxicity against mouse Hepa-1c1c7 cells after 72 hrs by sulforhodamine B assay; format: functional, cell-based; details: Hepa-1c1c7, 72 h
In short: (§1)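 Cells seeded at 5.0×10^4 cells/mL in 96-well plates, given compound in 10% DMSO (10 µL) for final 0–20 µg/mL, 72 h incubation; zero-day control plate 30 min at 37 °C. Fixed with cold 50% TCA 30 min at 4 °C, stained 0.4% sulforhodamine B in 1% acetic acid 30 min, dye solubilized in 10 mM Tris base pH 10, absorbance 515 nm.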

MCF7 = assay: Cytotoxicity against human MCF7 cells after 72 hrs by sulforhodamine B assay; format: functional, cell-based; details: MCF7, 72 h; in short: as §1
LNCaP = assay: Cytotoxicity against human LNCAP cells after 72 hrs by sulforhodamine B assay; format: functional, cell-based; in short: as §1
[3] = Cytotoxicity against human Lu cells after 72 hrs by sulforhodamine B assay; format: functional, cell-based; in short: as §1

SMILES	IC50 [1] [µM]	IC50 (Aromatase) [µM]	IC50 [2] [µM]	IC50 (MCF7) [µM]	IC50 (LNCaP) [µM]	IC50 [3] [µM]
COc1cc(OC)c2c(c(C)cc(=O)n2C)c1OC	10.8	0.1	70.7	> 76	> 76	68.5
Cc1cc(=O)n(C)c2c1C(=O)C=CC2=O	> 500	> 98.4	54.1	60.5	58.1	49.2
COc1ccc2c(C)cc(=O)n(C)c2c1OC	9.3	5.76	> 85.8	> 85.8	> 85.8	> 85.8
COc1c(OC)c(OC)c2c(c(C)cc(=O)n2C)c1OC	> 500	0.76	> 68.2	> 68.2	> 68.2	> 68.2
Cc1cc(=O)[nH]c2c3c(ccc12)OCO3	10.8	> 98.5	> 98.5	> 98.5	> 98.5	> 98.5
COc1cc2c(C)cc(=O)n(C)c2c(OC)c1OC	7	2.72	> 76	> 76	> 76	> 76
COc1cc(OC)c2c(c1)c(C)cc(=O)n2C	1.9	0.96	> 85.8	> 85.8	> 85.8	> 85.8
COc1ccc(OC)c2c(C)cc(=O)[nH]c12	10.8	26.8	> 91.2	> 91.2	> 91.2	> 91.2
COc1ccc2c(C)cc(=O)[nH]c2c1OC	29.3	31.5	> 91.3	> 91.3	> 91.3	> 91.3
Cc1cc(=O)n(C)c2ccccc12	18.2	> 116	> 116	> 116	> 116	> 116

Now from value to compound, other results behind:

IC50 [1] [µM]	IC50 (Aromatase) [µM]	SMILES	IC50 [2] [µM]	IC50 (MCF7) [µM]	IC50 (LNCaP) [µM]	IC50 [3] [µM]
> 500	> 126	Cc1cc(=O)[nH]c2ccccc12	> 126	> 126	> 126	> 126
24.1	> 106	COc1cccc2c(C)cc(=O)[nH]c12	> 106	> 106	> 106	> 106
10	18.5	COc1cc2c(C)cc(=O)[nH]c2c(OC)c1OC	> 80.3	> 80.3	> 80.3	> 80.3
8.8	> 91.3	COc1cc(OC)c2[nH]c(=O)cc(C)c2c1	> 91.3	> 91.3	> 91.3	> 91.3
4.1	0.96	COc1ccc(OC)c2c1c(C)cc(=O)n2C	> 85.7	> 85.7	> 85.7	> 85.7
6.2	1.25	Cc1cc(=O)n(C)c2c3c(ccc12)OCO3	> 92.1	> 92.1	> 92.1	> 92.1
6	14.8	COc1cc(OC)c2[nH]c(=O)cc(C)c2c1OC	34.5	43	45.8	35.3
> 500	5.68	COc1c(OC)c(OC)c2c(C)cc(=O)[nH]c2c1OC	> 71.7	> 71.7	> 71.7	> 71.7
5.8	2.02	COc1cccc2c(C)cc(=O)n(C)c12	> 98.5	> 98.5	> 98.5	> 98.5
54.1	3.92	COc1cc(=O)n(C)c2c3c(ccc12)OCO3 [CASIMIROIN]	> 85.8	> 85.8	> 85.8	> 85.8
